Results published in ChEMBL document CHEMBL2424580, “Radiosynthesis of N-(4-chloro-3-[(11)C]methoxyphenyl)-2-picolinamide ([(11)C]ML128) as a PET radiotracer for metabotropic glutamate receptor subtype 4 (mGlu4)” (Bioorg Med Chem, 2013).

Tests used:
[1] = biological target: Metabotropic glutamate receptor 8 (Homo sapiens) (UniProt O00222); assay: Antagonist activity at mGlu8 receptor (unknown origin) expressed in CHO cells assessed as inhibition of glutamate-induced inositol phosphate accumulation at 10 uM after 45 mins by liquid scintillation counting analysis relative to control; type: functional, cell-based
Sequence of Metabotropic glutamate receptor 8 (Homo sapiens) (O00222 whole entry): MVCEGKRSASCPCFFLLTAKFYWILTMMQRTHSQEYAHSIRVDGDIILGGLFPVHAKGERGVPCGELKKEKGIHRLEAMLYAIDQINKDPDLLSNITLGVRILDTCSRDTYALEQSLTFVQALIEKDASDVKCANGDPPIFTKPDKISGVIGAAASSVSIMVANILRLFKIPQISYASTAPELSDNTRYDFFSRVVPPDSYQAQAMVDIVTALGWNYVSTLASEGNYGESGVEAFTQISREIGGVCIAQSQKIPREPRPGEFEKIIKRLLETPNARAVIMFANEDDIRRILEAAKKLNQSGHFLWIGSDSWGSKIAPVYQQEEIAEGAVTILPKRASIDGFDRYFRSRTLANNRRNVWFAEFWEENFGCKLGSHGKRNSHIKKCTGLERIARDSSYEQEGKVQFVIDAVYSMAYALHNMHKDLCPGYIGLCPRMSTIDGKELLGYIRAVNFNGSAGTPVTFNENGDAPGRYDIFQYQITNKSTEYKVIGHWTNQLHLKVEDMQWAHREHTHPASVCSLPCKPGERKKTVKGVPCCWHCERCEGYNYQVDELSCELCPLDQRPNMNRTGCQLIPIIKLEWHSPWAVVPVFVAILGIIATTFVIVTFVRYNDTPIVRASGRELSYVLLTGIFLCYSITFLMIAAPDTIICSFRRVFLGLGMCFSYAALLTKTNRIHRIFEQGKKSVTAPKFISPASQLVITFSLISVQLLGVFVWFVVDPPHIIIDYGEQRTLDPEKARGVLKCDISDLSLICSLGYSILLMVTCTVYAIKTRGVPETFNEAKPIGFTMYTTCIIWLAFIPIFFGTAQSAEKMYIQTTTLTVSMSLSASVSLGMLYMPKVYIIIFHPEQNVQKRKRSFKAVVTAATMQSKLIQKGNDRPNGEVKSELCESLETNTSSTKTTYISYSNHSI

[2] = biological target: Metabotropic glutamate receptor 5 (Homo sapiens) (UniProt P41594); assay: Antagonist activity at mGlu5a receptor (unknown origin) expressed in CHO cells assessed as inhibition of glutamate-induced inositol phosphate accumulation at 10 uM after 45 mins by liquid scintillation counting analysis relative to control; type: functional, cell-based
Sequence of Metabotropic glutamate receptor 5 (Homo sapiens) (P41594 21-1212 limits assumed): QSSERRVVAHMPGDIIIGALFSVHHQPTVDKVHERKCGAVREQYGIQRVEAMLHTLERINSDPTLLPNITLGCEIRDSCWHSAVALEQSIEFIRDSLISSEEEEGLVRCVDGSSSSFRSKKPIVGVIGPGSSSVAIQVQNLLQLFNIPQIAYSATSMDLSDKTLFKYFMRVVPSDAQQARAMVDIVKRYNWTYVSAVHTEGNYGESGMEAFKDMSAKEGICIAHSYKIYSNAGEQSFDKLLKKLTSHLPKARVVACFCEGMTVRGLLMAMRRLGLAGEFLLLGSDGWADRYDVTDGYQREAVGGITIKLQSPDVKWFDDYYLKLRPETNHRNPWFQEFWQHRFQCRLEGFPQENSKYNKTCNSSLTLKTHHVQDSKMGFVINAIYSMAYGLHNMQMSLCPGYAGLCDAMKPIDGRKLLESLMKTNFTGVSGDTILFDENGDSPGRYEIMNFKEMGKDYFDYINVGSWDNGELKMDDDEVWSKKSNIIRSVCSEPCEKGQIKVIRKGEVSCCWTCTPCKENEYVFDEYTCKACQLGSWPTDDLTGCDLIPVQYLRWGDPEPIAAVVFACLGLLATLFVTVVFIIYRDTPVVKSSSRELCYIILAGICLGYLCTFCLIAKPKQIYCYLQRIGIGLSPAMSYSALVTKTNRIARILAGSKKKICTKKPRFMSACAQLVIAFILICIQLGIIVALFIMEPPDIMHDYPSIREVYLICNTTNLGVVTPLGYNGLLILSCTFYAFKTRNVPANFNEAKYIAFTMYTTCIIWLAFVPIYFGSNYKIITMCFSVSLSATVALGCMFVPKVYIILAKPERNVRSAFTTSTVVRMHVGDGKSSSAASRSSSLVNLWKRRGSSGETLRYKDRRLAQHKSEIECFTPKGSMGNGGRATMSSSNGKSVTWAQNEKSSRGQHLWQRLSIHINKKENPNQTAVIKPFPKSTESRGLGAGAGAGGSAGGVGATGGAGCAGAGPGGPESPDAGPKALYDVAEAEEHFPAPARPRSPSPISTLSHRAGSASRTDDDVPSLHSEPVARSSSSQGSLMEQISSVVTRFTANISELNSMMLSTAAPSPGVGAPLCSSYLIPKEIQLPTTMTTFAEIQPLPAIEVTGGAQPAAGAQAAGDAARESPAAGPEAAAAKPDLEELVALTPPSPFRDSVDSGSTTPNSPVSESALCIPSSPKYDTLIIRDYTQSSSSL

[3] = biological target: Metabotropic glutamate receptor 8 (Homo sapiens) (UniProt O00222); assay: Agonist activity at mGlu8 receptor (unknown origin) expressed in CHO cells assessed as induction of inositol phosphate accumulation at 10 uM after 45 mins by liquid scintillation counting analysis relative to control; type: functional, cell-based
Summary of the method: (§1)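 Stably transfected CHO cells grown to confluency (3–4 days), then labelled overnight with myo-[3H]inositol in glutamine-free medium. Compound at 10 μM, 45 min at 37°C, in Locke's buffer pH 7.4 with 20 mM LiCl. IPs extracted with 0.1 M HCl, separated by anion exchange, counted by liquid scintillation. Result given as % of maximal agonist activity. Duplicates in two experiments on different passages.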

[4] = biological target: Metabotropic glutamate receptor 5 (Homo sapiens) (UniProt P41594); assay: Agonist activity at mGlu5a receptor (unknown origin) expressed in CHO cells assessed as induction of inositol phosphate accumulation at 10 uM after 45 mins by liquid scintillation counting analysis relative to control; type: functional, cell-based; summary of the method: as §1
[5] = system: Cerebellum; assay: Drug uptake in Sprague-Dawley rat cerebellum at 24.1 MBq, iv measured within 20 mins by PET analysis; type: ADME, organism-based; conditions: in vivo
Summary of the method: (§2)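 Male Sprague Dawley rats (300–500 g) under isoflurane/nitrous oxide anesthesia, with radioligand given via tail-vein catheter in 10% ethanol/saline. Dynamic small-animal PET ran for 60 min from injection (frames 18×10″, 14×30″, 20×60″, 10×180″), followed by CT for anatomy and attenuation. Data were corrected for uniformity, scatter and attenuation and reconstructed by MLEM (30 iterations) to give regional time-activity curves.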

[6] = Drug uptake in Sprague-Dawley rat olfactory bulb at 24.1 MBq, iv measured within 20 mins by PET analysis; type: ADME, organism-based; conditions: in vivo; summary of the method: as §2
[7] = system: Thalamus; assay: Drug uptake in Sprague-Dawley rat thalamus at 24.1 MBq, iv measured within 20 mins by PET analysis; type: ADME, organism-based; conditions: in vivo; summary of the method: as §2
[8] = system: Hippocampus; assay: Drug uptake in Sprague-Dawley rat hippocampus at 24.1 MBq, iv measured for 1 to 3 mins by PET analysis; type: ADME, organism-based; conditions: in vivo; summary of the method: as §2
[9] = system: Striatum; assay: Drug uptake in Sprague-Dawley rat striatum at 24.1 MBq, iv measured within 20 mins by PET analysis; type: ADME, organism-based; conditions: in vivo; summary of the method: as §2
[10] = system: Striatum; assay: Drug uptake in Sprague-Dawley rat striatum at 24.1 MBq, iv measured for 1 to 3 mins by PET analysis; type: ADME, organism-based; conditions: in vivo; summary of the method: as §2
[11] = system: Thalamus; assay: Drug uptake in Sprague-Dawley rat thalamus at 24.1 MBq, iv measured for 1 to 3 mins by PET analysis; type: ADME, organism-based; conditions: in vivo; summary of the method: as §2
[12] = Drug uptake in Sprague-Dawley rat olfactory bulb at 24.1 MBq, iv measured for 1 to 3 mins by PET analysis; type: ADME, organism-based; conditions: in vivo; summary of the method: as §2
[13] = system: Cerebellum; assay: Drug uptake in Sprague-Dawley rat cerebellum at 24.1 MBq, iv measured for 1 to 3 mins by PET analysis; type: ADME, organism-based; conditions: in vivo; summary of the method: as §2
[14] = system: Hippocampus; assay: Drug uptake in Sprague-Dawley rat hippocampus at 24.1 MBq, iv measured within 20 mins by PET analysis; type: ADME, organism-based; conditions: in vivo; summary of the method: as §2
[15] = Octanol-PBS buffer partition coefficient, log D of the compound at pH 7.4 by gamma counting analysis; type: physicochemical
Summary of the method: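 Radiotracer was partitioned between PBS and octanol by vortexing 2 min, then centrifuging at >8000 rpm for 2 min. Octanol was serially re-extracted into fresh PBS across six tube sets. Phases were gamma-counted with decay correction. logD = log(octanol activity × 10 / PBS activity).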

[16] = system: Muscle tissue; assay: Biodistribution in Sprague-Dawley rat muscle at 27.4 to 48.1 MBq after 1 to 40 mins by gamma counting analysis; type: ADME, organism-based; conditions: in vivo
Summary of the method: (§3)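 Male Sprague Dawley rats (300–500 g) given the radioligand i.v. (27.4–48.1 MBq/animal) in 10% ethanol/saline. Three rats were sacrificed at each of 1, 5, 10, 20 and 40 min. Harvested tissues were weighed and gamma-counted. Counts were corrected for decay and injected activity and expressed as %ID/g tissue.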

[17] = system: Kidney; assay: Biodistribution in Sprague-Dawley rat kidney at 27.4 to 48.1 MBq after 1 to 40 mins by gamma counting analysis; type: ADME, organism-based; conditions: in vivo; summary of the method: as §3
[18] = system: Liver; assay: Biodistribution in Sprague-Dawley rat liver at 27.4 to 48.1 MBq after 1 to 40 mins by gamma counting analysis; type: ADME, organism-based; conditions: in vivo; summary of the method: as §3
[19] = system: Lung; assay: Biodistribution in Sprague-Dawley rat lung at 27.4 to 48.1 MBq after 1 to 40 mins by gamma counting analysis; type: ADME, organism-based; conditions: in vivo; summary of the method: as §3
[20] = system: Heart; assay: Biodistribution in Sprague-Dawley rat heart at 27.4 to 48.1 MBq after 1 to 40 mins by gamma counting analysis; type: ADME, organism-based; conditions: in vivo; summary of the method: as §3
[21] = system: Blood; assay: Biodistribution in Sprague-Dawley rat blood at 27.4 to 48.1 MBq after 1 to 40 mins by gamma counting analysis; type: ADME, organism-based; conditions: in vivo; summary of the method: as §3
[22] = system: Brain; assay: Biodistribution in Sprague-Dawley rat brain at 27.4 to 48.1 MBq after 1 to 40 mins by gamma counting analysis; type: ADME, organism-based; conditions: in vivo; summary of the method: as §3
[23] = Metabolic stability in Sprague-Dawley rat plasma assessed as intact compound level at 24.1 MBq, iv after 50 mins by gamma counting analysis; type: ADME, organism-based; conditions: read-out: Stability
[24] = Metabolic stability in Sprague-Dawley rat plasma assessed as intact compound level at 24.1 MBq, iv after 5 mins by gamma counting analysis; type: ADME, organism-based; conditions: read-out: Stability
Summary of the method: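 Femoral arterial blood was drawn from three rats at 5, 25 and 55 min after i.v. radioligand and centrifuged. Plasma was mixed 1:1 with acetonitrile and centrifuged to remove protein. The supernatant was loaded on a phenyl SPE cartridge and eluted with an acetonitrile–0.1% TFA/water gradient (0–100% acetonitrile) to separate intact tracer.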

[25] = Reduction in drug uptake in Sprague-Dawley rat whole brain at 24.1 MBq, iv after 2 to 15 mins by PET analysis in presence of mGlu5 blocker MTEP hydrochloride; type: ADME, organism-based; conditions: in vivo
Summary of the method: (§4)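 MTEP·HCl (5 mg/kg, in sterile water) was injected into the tail vein 2 min before i.v. radioligand. Anesthetized rats were imaged by 60-min dynamic PET with CT attenuation correction and MLEM reconstruction. Uptake at 2–15 min was compared with control scans, and percent change was calculated per brain region.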

[26] = system: Hippocampus; assay: Reduction in drug uptake in Sprague-Dawley rat hippocampus at 24.1 MBq, iv after 2 to 15 mins by PET analysis in presence of mGlu5 blocker MTEP hydrochloride; type: ADME, organism-based; conditions: in vivo; summary of the method: as §4
[27] = system: Striatum; assay: Reduction in drug uptake in Sprague-Dawley rat striatum at 24.1 MBq, iv after 2 to 15 mins by PET analysis in presence of mGlu5 blocker MTEP hydrochloride; type: ADME, organism-based; conditions: in vivo; summary of the method: as §4
[28] = Reduction in drug uptake in Sprague-Dawley rat whole brain at 24.1 MBq, iv after 2 to 15 mins by PET analysis in presence of mGlu4 blocker N-(3-(Difluoromethoxy)phenyl)-2-picolinamide hydrochloride salt; type: ADME, organism-based; conditions: in vivo
Summary of the method: as §4, with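 “Rats were pretreated with the mGlu4 blocker (10 mg/kg i.p.,” for “MTEP·HCl (5 mg/kg,”, “10% ethanol/10% Tween-20 in” for “sterile”, “30” for “was injected into the tail vein 2”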

[29] = system: Cerebellum; assay: Reduction in drug uptake in Sprague-Dawley rat cerebellum at 24.1 MBq, iv after 2 to 15 mins by PET analysis in presence of mGlu4 blocker N-(3-(Difluoromethoxy)phenyl)-2-picolinamide hydrochloride salt; type: ADME, organism-based; conditions: in vivo
Summary of the method: as §4, with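 “Rats were pretreated with the mGlu4 blocker (10 mg/kg i.p.,” for “MTEP·HCl (5 mg/kg,”, “10% ethanol/10% Tween-20 in” for “sterile”, “30” for “was injected into the tail vein 2”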

[30] = system: Hippocampus; assay: Reduction in drug uptake in Sprague-Dawley rat hippocampus at 24.1 MBq, iv after 2 to 15 mins by PET analysis in presence of mGlu4 blocker N-(3-(Difluoromethoxy)phenyl)-2-picolinamide hydrochloride salt; type: ADME, organism-based; conditions: in vivo
Summary of the method: as §4, with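 “Rats were pretreated with the mGlu4 blocker (10 mg/kg i.p.,” for “MTEP·HCl (5 mg/kg,”, “10% ethanol/10% Tween-20 in” for “sterile”, “30” for “was injected into the tail vein 2”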

[31] = system: Striatum; assay: Reduction in drug uptake in Sprague-Dawley rat striatum at 24.1 MBq, iv after 2 to 15 mins by PET analysis in presence of mGlu4 blocker N-(3-(Difluoromethoxy)phenyl)-2-picolinamide hydrochloride salt; type: ADME, organism-based; conditions: in vivo
Summary of the method: as §4, with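 “Rats were pretreated with the mGlu4 blocker (10 mg/kg i.p.,” for “MTEP·HCl (5 mg/kg,”, “10% ethanol/10% Tween-20 in” for “sterile”, “30” for “was injected into the tail vein 2”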

`COc1cc(NC(=O)c2ccccn2)ccc1Cl` showed an inhibition [1] of -5%, an inhibition [2] of 51% and an Activity [3] of 13%. The Activity [4] was -15%.
For `[11CH3]Oc1cc(NC(=O)c2ccccn2)ccc1Cl`, the Drug uptake [5] was “Not Active”, the Drug uptake [6] was “Not Active” and the Drug uptake [7] was “Not Active”. The Drug uptake [8] was “Active”, the Drug uptake [9] was “Not Active” and the Drug uptake [10] was “Active”. For the same molecule, the Drug uptake [11] was “Active”, the Drug uptake [12] was “Active” and the Drug uptake [13] was “Active”. The Drug uptake [14] was “Not Active”, the logD [15] was 3.09 and the Drug uptake [16] was less than 1 % ID/g. The Drug uptake [17] was greater than 1 % ID/g, the Drug uptake [18] was greater than 1 % ID/g and the Drug uptake [19] was less than 1 % ID/g. It also gave a Drug uptake [20] of less than 1 % ID/g, a Drug uptake [21] of less than 1 % ID/g and a Drug uptake [22] of less than 1 % ID/g. For the same molecule, the remaining at 50 min [23] was 10%, the remaining at 5 min [24] was 30% and the Drug uptake [25] was “Active”. The Drug uptake [26] was “Active”, the Drug uptake [27] was “Active” and the Drug uptake [28] was “Active”. The Drug uptake [29] was “Active”, the Drug uptake [30] was “Active” and the Drug uptake [31] was “Active”.
